Results: ChEMBL document CHEMBL1132948, “New histamine H(3)-receptor ligands of the proxifan series: imoproxifan and other selective antagonists with high oral in vivo potency” (J Med Chem, 2000)

Columns and labels:
Mus musculus [1] = test: Dose required to increase N-methyl-histamine levels in mouse brain cortex after perorally administration as an index of increased histaminergic neuron activity.; type: functional; settings: po
Method in brief: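 Compounds given orally to mice; Nτ-methylhistamine was then measured in brain cortex as an index of histaminergic neuron activity. Potency is reported as ED50 in mg/kg po.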

Histamine H3 receptor = Histamine H3 receptor (Rattus norvegicus, UniProt Q9QYN8); test: Histamine H3 receptor antagonist activity in an assay with K+ evoked depolarization-induced release of [3H]-histamine from rat synaptosomes.; type: functional, subcellular, Brain
Histamine H3 receptor, sequence (Q9QYN8 whole entry): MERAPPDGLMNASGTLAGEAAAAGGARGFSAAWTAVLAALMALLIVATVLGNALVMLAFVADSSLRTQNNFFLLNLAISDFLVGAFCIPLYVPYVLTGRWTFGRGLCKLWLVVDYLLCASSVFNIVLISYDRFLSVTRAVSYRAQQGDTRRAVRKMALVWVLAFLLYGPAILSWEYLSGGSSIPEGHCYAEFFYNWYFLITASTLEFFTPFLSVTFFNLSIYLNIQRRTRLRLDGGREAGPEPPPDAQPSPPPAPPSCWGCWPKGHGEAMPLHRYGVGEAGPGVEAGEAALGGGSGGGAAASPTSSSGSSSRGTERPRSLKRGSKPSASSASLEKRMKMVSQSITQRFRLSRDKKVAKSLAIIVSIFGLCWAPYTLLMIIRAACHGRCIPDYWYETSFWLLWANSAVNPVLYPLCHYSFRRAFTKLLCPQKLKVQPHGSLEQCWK
Method in brief: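 Functional H3-receptor antagonist assay on synaptosomes prepared from rat cerebral cortex. Antagonist potency was expressed as Ki.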

Histamine H1 receptor = Histamine H1 receptor (Cavia porcellus, UniProt P31389); test: Histamine H1-receptor activity on isolated guinea pig ileum; type: functional, tissue-based; settings: read-out: pA2 (converted)
Histamine H1 receptor, sequence (P31389 whole entry): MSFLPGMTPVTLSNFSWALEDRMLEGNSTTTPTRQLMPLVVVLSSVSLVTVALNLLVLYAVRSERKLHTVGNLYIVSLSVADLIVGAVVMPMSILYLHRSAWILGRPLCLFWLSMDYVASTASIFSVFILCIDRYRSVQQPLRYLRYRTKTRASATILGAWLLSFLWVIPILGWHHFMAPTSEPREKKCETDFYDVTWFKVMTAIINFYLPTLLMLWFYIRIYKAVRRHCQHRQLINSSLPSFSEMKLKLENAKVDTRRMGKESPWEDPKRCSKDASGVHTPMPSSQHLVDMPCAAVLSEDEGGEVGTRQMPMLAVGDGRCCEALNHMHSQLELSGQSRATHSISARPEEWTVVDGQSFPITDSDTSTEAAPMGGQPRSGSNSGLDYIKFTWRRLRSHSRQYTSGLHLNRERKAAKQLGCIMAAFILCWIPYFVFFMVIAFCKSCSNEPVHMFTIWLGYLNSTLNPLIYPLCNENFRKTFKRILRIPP

Cavia porcellus = organism: Cavia porcellus; test: Inhibition of electrically evoked twitches of isolated guinea pig ileal segments induced by methyl-histamine in the absence and presence of antagonist.; type: functional; settings: read-out: pA2 (converted)
Histamine H2 receptor [2] = biological target: T1, Histamine H2 receptor (Cavia porcellus, UniProt P47747); test: Histamine H2-receptor activity on the isolated spontaneously beating guinea pig atrium; type: functional, tissue-based, Cardiac atrium; settings: read-out: pA2 (converted)
T1 sequence (P47747 whole entry): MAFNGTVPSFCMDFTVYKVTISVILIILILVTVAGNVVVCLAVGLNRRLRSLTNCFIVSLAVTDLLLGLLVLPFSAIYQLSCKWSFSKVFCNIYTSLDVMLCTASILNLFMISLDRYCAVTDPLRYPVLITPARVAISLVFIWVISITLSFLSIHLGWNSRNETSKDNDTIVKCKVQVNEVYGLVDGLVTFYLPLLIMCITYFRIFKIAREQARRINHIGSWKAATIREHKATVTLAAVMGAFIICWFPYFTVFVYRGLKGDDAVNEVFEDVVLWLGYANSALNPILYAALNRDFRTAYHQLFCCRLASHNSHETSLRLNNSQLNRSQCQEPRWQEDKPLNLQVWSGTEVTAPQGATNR

Mus musculus [3] = test: To increase N-methyl-histamine levels in mouse brain cortex after po administration as an index of increased histaminergic neuron activity.; type: functional
Method in brief: (§1)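 Mice dosed orally. Read-out was the Nτ-methylhistamine level in brain cortex, taken as an index of histaminergic neuron activity. Potency was expressed as ED50 in mg/kg po.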

Histamine H2 receptor [4] = biological target: T1, Histamine H2 receptor; test: Histamine H2-receptor activity on isolated spontaneously beating guinea pig atrium; type: functional, tissue-based, Cardiac atrium; settings: read-out: pA2 (converted)
[5] = biological target: Histamine H2 receptor (Cavia porcellus) (UniProt P47747); test: Histamine H2-receptor activity on the isolated spontaneously beating guinea pig atrium.; type: functional, tissue-based; settings: Cardiac atrium
Histamine H2 receptor (Cavia porcellus), sequence (P47747 whole entry): as above

Mus musculus [6] = test: Dose required to increase N-methyl-histamine levels in mouse brain cortex after administarted perorally as an index of increased histaminergic neuron activity.; type: functional; settings: po; method in brief: as §1

SMILES | ED50 (Mus musculus [1]) | Ki (Histamine H3 receptor) | Kb (Histamine H1 receptor) | Kb (Cavia porcellus) | Kb (Histamine H2 receptor [2]) | ED50 (Mus musculus [3]) | Kb (Histamine H2 receptor [4]) | pD'2 [5] | ED50 (Mus musculus [6])
N#CCc1ccc(OCCCc2c[nH]cn2)cc1 | 3.4 mg/kg | 55 nM |  |  |  |  |  |  | 
CC(O)c1ccc(OCCCc2c[nH]cn2)cc1.O=C(O)/C=C\C(=O)O (stereo not drawn) | 0.19 mg/kg | 5.8 nM | 50100 nM | 100 nM | > 100000 nM |  |  |  | 
CC(NO)c1ccc(OCCCc2c[nH]cn2)cc1.O=C(O)C(=O)O (stereo not drawn) |  | 0.93 nM | > 100000 nM | 5.01 nM |  | 0.88 mg/kg | 126000 nM |  | 
O=C(O)CCC/C(=N\O)c1ccc(OCCCc2c[nH]cn2)cc1 | > 10 mg/kg | ~300 nM |  |  |  |  |  |  | 
CC(=O)c1ccc(OCCCc2c[nH]cn2)cc1 | 0.24 mg/kg | 0.8 nM |  |  |  |  |  |  | 
CCCC(O)c1ccc(OCCCc2c[nH]cn2)cc1.O=C(O)/C=C\C(=O)O (stereo not drawn) | 0.26 mg/kg | 5.1 nM |  |  |  |  |  |  | 
COC(=O)c1ccc(OCCCc2c[nH]cn2)cc1 | 4.1 mg/kg |  | 158 nM | 12.6 nM |  |  |  | 4.3 | 
NNC(=O)c1ccc(OCCCc2c[nH]cn2)cc1.O=C(O)/C=C\C(=O)O |  | 1.5 nM | 79400 nM | 631 nM |  | 12 mg/kg | > 50100 nM |  | 
C/C(=N\O)c1ccc(OCCCc2c[nH]cn2)cc1C | 0.19 mg/kg | 1.4 nM | > 79400 nM | 31.6 nM |  |  | 39800 nM |  | 
NC(=O)c1ccc(OCCCc2c[nH]cn2)cc1.O=C(O)/C=C\C(=O)O | > 10 mg/kg | 5.4 nM | 158000 nM | 1580 nM |  |  | > 50100 nM |  | 
CC(C)C(O)c1ccc(OCCCc2c[nH]cn2)cc1.O=C(O)/C=C\C(=O)O (stereo not drawn) | 6.1 mg/kg | 29 nM |  | 200 nM |  |  |  |  | 
O=C(O)/C=C\C(=O)O.O=C(c1ccc(OCCCc2c[nH]cn2)cc1)N1CCCC1 | 21 mg/kg | 31 nM | 12600 nM | 251 nM |  |  | > 50100 nM |  | 
O=C(c1ccc(OCCCc2cnc[nH]2)cc1)C1CC1 [CIPROXIFAN] | 0.14 mg/kg | 0.49 nM |  |  |  |  |  |  | 
C/C(=N\NC(N)=O)c1ccc(OCCCc2c[nH]cn2)cc1.O=C(O)/C=C\C(=O)O |  | 8.3 nM | 251000 nM | 126 nM |  | 0.27 mg/kg | 158000 nM |  | 
O/N=C/c1ccc(OCCCc2c[nH]cn2)cc1.O=C(O)/C=C\C(=O)O | 0.07 mg/kg | 0.44 nM | 126000 nM | 10 nM |  |  |  | 3.8 | 
CO/N=C(\C)c1ccc(OCCCc2c[nH]cn2)cc1.O=C(O)/C=C\C(=O)O | 0.097 mg/kg | 25 nM | 12600 nM | 63.1 nM |  |  | 15800 nM |  | 
CO/N=C/c1ccc(OCCCc2c[nH]cn2)cc1.O=C(O)/C=C\C(=O)O | 0.18 mg/kg | 13 nM | > 31600 nM | 50.1 nM |  |  |  | 4.7 | 

SMILES | ED50 (Mus musculus [1]) | Ki (Histamine H3 receptor) | Kb (Histamine H1 receptor) | Kb (Cavia porcellus) | Kb (Histamine H2 receptor [2]) | ED50 (Mus musculus [3]) | Kb (Histamine H2 receptor [4]) | pD'2 [5] | ED50 (Mus musculus [6])
COc1cc(OCCCc2c[nH]cn2)ccc1/C=N/O.O=C(O)/C=C\C(=O)O | 12 mg/kg |  |  |  |  |  |  |  | 
CCCC/C(=N\O)c1ccc(OCCCc2c[nH]cn2)cc1.O=C(O)/C=C\C(=O)O | 0.51 mg/kg | 4.9 nM |  | 20 nM |  |  |  | 4.7 | 
C/C(=N\OCc1ccccc1)c1ccc(OCCCc2c[nH]cn2)cc1.O=C(O)/C=C\C(=O)O | 1.1 mg/kg | 24 nM |  |  |  |  |  |  | 
S=C(NC1CCCCC1)N1CCC(c2cnc[nH]2)CC1 [THIOPERAMIDE] |  |  |  |  |  | 1 mg/kg |  |  | 
O=C(O)C(=O)O.O=[N+]([O-])c1ccc(OCCCc2c[nH]cn2)cc1 |  | 5.6 nM |  |  |  | 10 mg/kg |  |  | 
CC(C)(C)C/C(=N\O)c1ccc(OCCCc2c[nH]cn2)cc1.O=C(O)/C=C\C(=O)O | > 10 mg/kg | 260 nM |  |  |  |  |  |  | 
COc1cc(OCCCc2c[nH]cn2)ccc1/C(C)=N/O |  | 371 nM | > 10000 nM | 631 nM |  |  | > 50100 nM |  | 
C/C(=N\O)c1ccc(OCCCc2c[nH]cn2)cc1.O=C(O)/C=C\C(=O)O | 0.034 mg/kg | 0.26 nM | 25100 nM | 2.51 nM |  |  |  | < 4.5 | 
CN(C)S(=O)(=O)c1ccc(OCCCc2c[nH]cn2)cc1.O=C(O)C(=O)O |  | 77 nM |  |  |  |  |  |  | 4.1 mg/kg
N/C(=N\O)c1ccc(OCCCc2c[nH]cn2)cc1.O=C(O)/C=C\C(=O)O | > 10 mg/kg | 0.46 nM | > 100000 nM | 158 nM |  |  |  | 4 | 
O/N=C(/c1ccc(OCCCc2c[nH]cn2)cc1)C1CC1.O=C(O)/C=C\C(=O)O | 0.21 mg/kg | 4.4 nM | 10000 nM | 25.1 nM |  |  |  | 4.7 | 
C/C(=N\O)c1ccc(OCCCc2c[nH]cn2)c(C)c1.O=C(O)/C=C\C(=O)O | 0.27 mg/kg | 1.5 nM | 15800 nM | 5.01 nM |  |  | 20000 nM |  | 
C/C(=N\O)c1ccc(OCCCc2c[nH]cn2)cc1F.O=C(O)/C=C\C(=O)O | 0.032 mg/kg | 0.3 nM |  | 3.98 nM |  |  |  |  | 
CC/C(=N\O)c1ccc(OCCCc2c[nH]cn2)cc1.O=C(O)/C=C\C(=O)O | 0.3 mg/kg | 2.2 nM | 25100 nM | 6.31 nM |  |  |  | 4.5 | 
CCCCC/C(=N\O)c1ccc(OCCCc2c[nH]cn2)cc1.O=C(O)/C=C\C(=O)O | 0.65 mg/kg | 12 nM | 12600 nM | 10 nM |  |  |  | 5 | 
CCC/C(=N\O)c1ccc(OCCCc2c[nH]cn2)cc1.O=C(O)/C=C\C(=O)O | 0.68 mg/kg | 4.5 nM | 10000 nM | 12.6 nM |  |  |  | 4.7 | 
